Results reported in ChEMBL document CHEMBL1177727, “Diarylaniline derivatives as a distinct class of HIV-1 non-nucleoside reverse transcriptase inhibitors” (J Med Chem, 2010).
Activity calls are given as the source filed them. The rule behind the calls is not given here.

Tests used:
[1] = system: Human immunodeficiency virus 1; test: Antiviral activity against wild type HIV1 3B infected in human MT2 cells assessed as inhibition of p24 antigen production after 4 days by ELISA; format: functional, organism-based; conditions: Human immunodeficiency virus 1, 3B, MT2, 96 h
Outline: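 1 × 10⁴ MT-2 cells infected with HIV-1 IIIB (100 TCID₅₀) in RPMI 1640/10% FBS with graded compound overnight, then compound-free medium. Day-4 supernatants lysed in Triton X-100 and p24 measured by sandwich ELISA (HIVIG capture, anti-p24 mAb, TMB, A450) against a recombinant p24 standard curve. Triplicates; EC50 from percent inhibition via median-effect analysis.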

H9 = test: Cytotoxicity against human H9 cells after 6 days by XTT assay; format: cell-based; conditions: h9, 144 h
Outline: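 Mock-infected H9 human T cells (3 × 10⁵ cells/mL in RPMI 1640 with 10% fetal calf serum and L-glutamine, 37 °C, 5% CO₂) exposed to samples diluted from 10 mg/mL DMSO master stocks (screening at 100, 20, 4, 0.8 µg/mL). Media replaced on days 1 and 4, assay ended day 6. Viability by XTT, 50% cytotoxic concentration taken. Mean of three independent assays.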

[2] = Selectivity index, ratio of CC50 for human H9 cells to EC50 for HIV1 3B; format: toxicity, cell-based
Outline: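 SI = CC50/EC50 in H9 cells. Toxicity by XTT on mock-infected H9 cultures set up identically to the HIV-1 IIIB infection wells (same drug concentrations, media changes days 1 and 4, 6-day culture).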

[3] = system: Human immunodeficiency virus 1; test: Antiviral activity against HIV1 3B infected in human H9 cells assessed as inhibition of viral replication after 6 days by p24 antigen based assay; format: functional, organism-based
Outline: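 H9 cells (3 × 10⁵ cells/mL) infected with HIV-1 IIIB, 125 TCID₅₀ per well, with drug diluted from 10 mg/mL DMSO master stocks; screening at 100, 20, 4, 0.8 µg/mL, with further dilutions for actives. Media replaced on days 1 and 4; supernatant p24 antigen capture on day 6. Run alongside AZT control; averages of three independent assays.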

[4] = system: Human immunodeficiency virus 1; test: Antiviral activity against HIV1 with reverse transcriptase A17 (K103N, Y181C) mutant infected in human MT2 cells assessed as inhibition of p24 antigen production after 4 days by ELISA; format: functional, organism-based; conditions: Human immunodeficiency virus 1, MT2, 96 h
Outline: (§1)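 Drug-resistant HIV-1 strains (Panacos) at MOI 0.001 TCID₅₀/cell, mixed with compound dilutions in RPMI 1640/10% FBS and cells at 6×10⁵ cells/mL, 37 °C. Compound-containing fresh medium added on day 2; supernatant p24 ELISA on day 4. Averages of three independent assays.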

[5] = system: Human immunodeficiency virus 1; test: Antiviral activity against HIV1 with reverse transcriptase Y181C mutant infected in human MT2 cells assessed as inhibition of p24 antigen production after 4 days by ELISA; format: functional, organism-based; conditions: Human immunodeficiency virus 1, MT2, 96 h; outline: as §1
[6] = target: Human immunodeficiency virus type 1 reverse transcriptase (Human immunodeficiency virus 1) (UniProt Q72547); test: Inhibition of HIV1 DH012 reverse transcriptase
Outline: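 Reverse transcriptase activity of primary isolate HIV-1 DH012 measured with a colorimetric HIV-1 RT kit following the manufacturer's protocol, in the presence of various compound concentrations. The kit reads RNA-dependent DNA polymerase activity.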

[7] = system: Human immunodeficiency virus 1; test: Antiviral activity against HIV1 with reverse transcriptase 8605MR mutant infected in human MT2 cells assessed as inhibition of p24 antigen production after 4 days by ELISA; format: functional, organism-based; conditions: Human immunodeficiency virus 1, MT2, 96 h; outline: as §1
[8] = system: Human immunodeficiency virus 1; test: Resistant fold, ratio of EC50 for HIV1 with reverse transcriptase A17 (K103N, Y181C) mutant to EC50 for wild type HIV1 3B; format: functional
[9] = system: Human immunodeficiency virus 1; test: Antiviral activity against HIV1 with reverse transcriptase 6005MR mutant infected in human MT2 cells assessed as inhibition of p24 antigen production after 4 days by ELISA; format: functional, organism-based; conditions: Human immunodeficiency virus 1, MT2, 96 h; outline: as §1
[10] = Human immunodeficiency virus 1, 3B, H9, 144 h, read-out: EC50

Structure (SMILES)	CC50 (H9) [µM]	Ratio CC50/EC50 [2]	EC50 [3, 10] [µM]	further results
Cc1cc(C#N)cc(C)c1Oc1cc(Nc2ccc(C#N)cc2)c(N)cc1[N+](=O)[O-]	62.7	20887	0.003	EC50 [1]: 0.005 µM; EC50 [4]: 0.231 µM; EC50 [5]: 0.504 µM; Activity [6]: Active; EC50 [7]: 0.005 µM; Ratio EC50 [8]: 18.9; EC50 [9]: 0.005 µM
Cc1cc(C)c(Oc2cc(Nc3ccc(C#N)cc3)c(N)cc2[N+](=O)[O-])c(C)c1	32.2	520	0.062	
Cc1cc(C#N)cc(C)c1Oc1ccc(N)c(Nc2ccc(C#N)cc2)c1	49.8	711	0.07	
Cc1cc(Br)cc(C)c1Oc1cc(Nc2ccc([N+](=O)[O-])cc2)c([N+](=O)[O-])cc1[N+](=O)[O-]	> 49.7	> 1	> 49.7	
Cc1cc(Br)cc(C)c1Oc1cc(Nc2ccc(C#N)cc2)c(N)cc1N	38.4	238	0.161	
Cc1cc(C#N)cc(C)c1Oc1nc(Nc2ccc(C#N)cc2)nc(N)c1Br [ETRAVIRINE]				EC50 [1]: 0.058 µM; EC50 [4]: 0.575 µM; Ratio EC50 [8]: 9.9
Cc1cc(Br)cc(C)c1Oc1ccc(N)c(Nc2ccc(C#N)cc2)c1	44.6	949	0.047	
Cc1cc(Br)cc(C)c1Oc1cc(Nc2ccc(C#N)cc2)c(N)cc1[N+](=O)[O-]		2842	0.016	EC50 [1]: 0.008 µM; CC50 (H9; 144 h): 45.5 µM; EC50 [4]: 0.254 µM; EC50 [5]: 1.3 µM; EC50 [7]: 0.02 µM; Ratio EC50 [8]: 20.3; EC50 [9]: 0.007 µM
Cc1cc(C#N)cc(C)c1Oc1cc(Nc2ccc(C#N)cc2)c(N)cc1N	51	1698	0.03	EC50 [1]: 0.065 µM; EC50 [4]: 1.24 µM; EC50 [5]: 1.73 µM; Activity [6]: Active; EC50 [7]: 0.138 µM; Ratio EC50 [8]: 73.3; EC50 [9]: 0.033 µM
Cc1ccnc2c1NC(=O)c1cccnc1N2C1CC1 [NEVIRAPINE]				EC50 [1]: 0.053 µM; EC50 [4]: > 3.7 µM; EC50 [5]: > 3.7 µM; EC50 [7]: > 3.7 µM; EC50 [9]: > 3.7 µM
Cc1cn([C@H]2C[C@H](N=[N+]=[N-])[C@@H](CO)O2)c(=O)[nH]c1=O [ZIDOVUDINE]	1870	36019	0.052	
Cc1cccc(C)c1Oc1cc(Nc2ccc(C#N)cc2)c([N+](=O)[O-])cc1[N+](=O)[O-]	> 61.9	> 113	0.545	
Cc1cc(C)c(Oc2cc(Nc3ccc(C#N)cc3)c([N+](=O)[O-])cc2[N+](=O)[O-])c(C)c1	> 59.8	> 214	0.28	
COc1ccc(Nc2cc(Oc3c(C)cc(C)cc3C)c([N+](=O)[O-])cc2[N+](=O)[O-])cc1	> 59.1	> 20	2.99	
Cc1cccc(C)c1Oc1cc(Nc2ccc(C#N)cc2)c(N)cc1N	53.2	16	3.23	
Cc1cc(C=O)cc(C)c1Oc1ccc([N+](=O)[O-])c(Nc2ccc(C#N)cc2)c1	14.2	6	2.19	
Cc1cc(Br)cc(C)c1Oc1ccc([N+](=O)[O-])c(Nc2ccc(C#N)cc2)c1	> 57.1	> 180	0.317	
Cc1cc(C)c(Oc2ccc(N)c(Nc3ccc(C#N)cc3)c2)c(C)c1	51	699	0.073	
Cc1cc(Br)cc(C)c1Oc1cc(Nc2ccc(C#N)cc2)c(N)cc1[N+](=O)[O-].Cl		3035		EC50 ([3]; h9, read-out: EC50): 0.012 µM
Cc1cc(Br)cc(C)c1Oc1cc(Nc2ccc(C#N)cc2)c([N+](=O)[O-])cc1[N+](=O)[O-]	> 51.8	> 301	0.172	
Cc1cc(C#N)cc(C)c1Oc1cc(Nc2ccc(C#N)cc2)c([N+](=O)[O-])cc1[N+](=O)[O-]	> 58.3	> 14	4.19	
Cc1cc(C#N)cc(C)c1Oc1ccc([N+](=O)[O-])c(Nc2ccc(C#N)cc2)c1	> 65.1	> 313	0.208	
Cc1cc(Br)cc(C)c1Oc1cc(Nc2ccc(Cl)cc2)c([N+](=O)[O-])cc1[N+](=O)[O-]				EC50 ([3]; h9): Not Active
Cc1ccc(Nc2cc(Oc3c(C)cc(Br)cc3C)c([N+](=O)[O-])cc2[N+](=O)[O-])cc1	53	12	4.31	
Cc1cccc(C)c1Oc1ccc([N+](=O)[O-])c(Nc2ccc(C#N)cc2)c1	69.6	22	3.15	
COc1ccc(Nc2cc(Oc3c(C)cc(Br)cc3C)c([N+](=O)[O-])cc2[N+](=O)[O-])cc1	51.2	14	3.63	
COc1ccc(Nc2cc(Oc3c(C)cccc3C)c([N+](=O)[O-])cc2[N+](=O)[O-])cc1	> 61.1	> 16	3.84	
Cc1cc(C)c(Oc2ccc([N+](=O)[O-])c(Nc3ccc(C#N)cc3)c2)c(C)c1	> 67	> 1000	0.067	
Cc1cc(C=O)cc(C)c1Oc1cc(Nc2ccc(C#N)cc2)c([N+](=O)[O-])cc1[N+](=O)[O-]	57.9	38	1.53	
Cc1cc(C)c(Oc2cc(Nc3ccc(C#N)cc3)c(N)cc2N)c(C)c1	50	714	0.07	
